Laboratory results as given in ChEMBL document CHEMBL4118021, “Studies of TAK1-centered polypharmacology with novel covalent TAK1 inhibitors” (Bioorg Med Chem, 2017).
Activity calls are given as the source filed them. The rule behind the calls is not given here.

Experiments:
[1] = biological target: Platelet-derived growth factor receptor alpha (Homo sapiens) (UniProt P16234); experiment: Inhibition of human PDGFRA (575 to 1002 residues) expressed in mammalian expression system assessed as enzyme activity at 1 uM by KINOMEScan assay relative to control; design: scale not given: the % may be the effect or the level left
How it was run: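 In vitro ATP-site competition binding assay across a panel of 456 kinases, with compound tested at 1 and 10 μM.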

[2] = biological target: T1, 80S Ribosome (Homo sapiens) (UniProt P08865+P42677+P62753+P15880+P23396+P61247+P62701+P22090+P46782+P62081+P62241+P46781+P46783+P62280+P25398+P62277+P62263+P62841+P62244+P62249+P08708+P62269+P39019+P60866+P63220+P62266+P62847+P62851+P62854+P62979+P62857+P62273+P62861+P39023+P36578+P46777+Q02878+P18124+P62424+P62917+P32969+P27635+P62906+P62913+P30050+P26373+P40429+P50914+P61313+P18621+Q07020+Q02543+P84098+P46778+P35268+P62829+P62750+P83731+P61254+P61353+P46776+P46779+P47914+P62888+P62899+P62910+P49207+P42766+P18077+Q9Y3U8+P83881+P61927+P61513+P63173+P62891+P62945+P05388+P05386); experiment: Binding affinity to RPS25 in human NCI-H23 cells at 1 uM by mass spectrometry based pull down assay; assay type: cell-based
[3] = biological target: Probable ATP-dependent RNA helicase DDX5 (Homo sapiens) (UniProt P17844); experiment: Binding affinity to DDX5 in human NCI-H23 cells at 1 uM by mass spectrometry based pull down assay; assay type: cell-based
[4] = biological target: Polyadenylate-binding protein 4 (Homo sapiens) (UniProt Q13310); experiment: Binding affinity to PABPC4 in human NCI-H23 cells at 1 uM by mass spectrometry based pull down assay; assay type: cell-based
[5] = biological target: Neuroblast differentiation-associated protein AHNAK (Homo sapiens) (UniProt Q09666); experiment: Binding affinity to AHNAK in human NCI-H23 cells at 1 uM by mass spectrometry based pull down assay; assay type: cell-based
How it was run: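 NCI-H23 or NCI-H358 cells were grown and lysed. Lysates were incubated overnight at 4 °C with 1 μM biotinylated covalent probe or DMSO, then pulled down on streptavidin beads. Proteins were run on polyacrylamide gels and stained with Coomassie. Bands were excised, digested and identified by mass spectrometry.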

[6] = biological target: Trifunctional enzyme subunit alpha, mitochondrial (Homo sapiens) (UniProt P40939); experiment: Binding affinity to HADHA in human NCI-H23 cells at 1 uM by mass spectrometry based pull down assay; assay type: cell-based
[7] = biological target: Tyrosine-protein kinase Yes (Homo sapiens) (UniProt P07947); experiment: Binding affinity to YES1 in human NCI-H23 cells at 1 uM by mass spectrometry based pull down assay; assay type: cell-based
[8] = tested on: NCI-H23; experiment: Binding affinity to PSMA5 in human NCI-H23 cells at 1 uM by mass spectrometry based pull down assay; assay type: cell-based
[9] = biological target: T1, 80S Ribosome (Homo sapiens); experiment: Binding affinity to RPS17 in human NCI-H23 cells at 1 uM by mass spectrometry based pull down assay; assay type: cell-based
[10] = biological target: Bifunctional 3'-phosphoadenosine 5'-phosphosulfate synthase 2 (Homo sapiens) (UniProt O95340); experiment: Binding affinity to PAPSS2 in human NCI-H23 cells at 1 uM by mass spectrometry based pull down assay; assay type: cell-based
[11] = biological target: Glyoxalase domain-containing protein 4 (Homo sapiens) (UniProt Q9HC38); experiment: Binding affinity to GLOD4 in human NCI-H23 cells at 1 uM by mass spectrometry based pull down assay; assay type: cell-based
[12] = biological target: 14-3-3 protein epsilon (Homo sapiens) (UniProt P62258); experiment: Binding affinity to YWHAE in human NCI-H358 cells at 1 uM by mass spectrometry based pull down assay; assay type: cell-based
[13] = biological target: DNA mismatch repair protein Msh2 (Homo sapiens) (UniProt P43246); experiment: Binding affinity to MSH2 in human NCI-H358 cells at 1 uM by mass spectrometry based pull down assay; assay type: cell-based
[14] = biological target: Adenylyltransferase and sulfurtransferase MOCS3 (Homo sapiens) (UniProt O95396); experiment: Binding affinity to MOCS3 in human NCI-H358 cells at 1 uM by mass spectrometry based pull down assay; assay type: cell-based
[15] = biological target: Calponin-2 (Homo sapiens) (UniProt Q99439); experiment: Binding affinity to CNN2 in human NCI-H358 cells at 1 uM by mass spectrometry based pull down assay; assay type: cell-based
[16] = biological target: Aurora kinase B (Homo sapiens) (UniProt Q96GD4); experiment: Binding affinity to AURKB in human NCI-H358 cells at 1 uM by mass spectrometry based pull down assay; assay type: cell-based
[17] = biological target: T1, 80S Ribosome (Homo sapiens); experiment: Binding affinity to RPL5 in human NCI-H358 cells at 1 uM by mass spectrometry based pull down assay; assay type: cell-based
[18] = biological target: Serine hydroxymethyltransferase, mitochondrial (Homo sapiens) (UniProt P34897); experiment: Binding affinity to SHMT2 in human NCI-H358 cells at 1 uM by mass spectrometry based pull down assay; assay type: cell-based
[19] = biological target: T2, Mitogen-activated protein kinase kinase kinase 7 (Homo sapiens) (UniProt O43318); experiment: Inhibition of biotin-labeled N-(2-(2-(2-(2-(4-(4-((4-((2-Acrylamidophenyl)amino)-5-chloropyrimidin-2-yl)amino)phenyl)piperazin-1-yl)ethoxy)ethoxy)ethoxy)ethyl)-5-((3aS,4S,6aR)-2-oxohexahydro-1H-thieno[3,4-d]imidazol-4-yl)pentanamide probe binding to TAK1 in human NCI-H358 cells at 10 uM after 6 hrs by immunoblot based competitive pull down assay; assay type: cell-based
T2 sequence (whole entry): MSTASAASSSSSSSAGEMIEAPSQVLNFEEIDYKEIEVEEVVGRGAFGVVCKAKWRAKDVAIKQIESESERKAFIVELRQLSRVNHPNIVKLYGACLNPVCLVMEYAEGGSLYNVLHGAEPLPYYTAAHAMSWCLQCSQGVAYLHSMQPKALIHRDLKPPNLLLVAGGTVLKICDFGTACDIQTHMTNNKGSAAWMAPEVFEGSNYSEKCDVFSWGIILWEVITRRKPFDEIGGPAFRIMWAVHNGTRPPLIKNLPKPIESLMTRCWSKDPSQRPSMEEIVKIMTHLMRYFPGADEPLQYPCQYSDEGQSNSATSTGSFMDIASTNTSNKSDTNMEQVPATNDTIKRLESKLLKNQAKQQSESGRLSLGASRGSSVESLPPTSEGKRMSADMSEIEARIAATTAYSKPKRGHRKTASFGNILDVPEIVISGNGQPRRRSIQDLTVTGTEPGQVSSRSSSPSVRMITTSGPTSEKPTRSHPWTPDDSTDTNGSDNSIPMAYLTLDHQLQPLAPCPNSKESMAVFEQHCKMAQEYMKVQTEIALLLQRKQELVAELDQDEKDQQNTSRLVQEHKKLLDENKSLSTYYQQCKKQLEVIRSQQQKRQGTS
How it was run: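 H358 cells given 1 or 10 μM compound for 6 h, medium removed, cells rinsed twice with cold PBS and lysed in MPER buffer. Lysates incubated overnight at 4 °C with 1 μM biotinylated covalent probe, captured on streptavidin beads, and TAK1 recovery assessed by immunoblotting with anti-TAK1 antibody.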

Sequence of DNA mismatch repair protein Msh2 (Homo sapiens) (P43246 whole entry): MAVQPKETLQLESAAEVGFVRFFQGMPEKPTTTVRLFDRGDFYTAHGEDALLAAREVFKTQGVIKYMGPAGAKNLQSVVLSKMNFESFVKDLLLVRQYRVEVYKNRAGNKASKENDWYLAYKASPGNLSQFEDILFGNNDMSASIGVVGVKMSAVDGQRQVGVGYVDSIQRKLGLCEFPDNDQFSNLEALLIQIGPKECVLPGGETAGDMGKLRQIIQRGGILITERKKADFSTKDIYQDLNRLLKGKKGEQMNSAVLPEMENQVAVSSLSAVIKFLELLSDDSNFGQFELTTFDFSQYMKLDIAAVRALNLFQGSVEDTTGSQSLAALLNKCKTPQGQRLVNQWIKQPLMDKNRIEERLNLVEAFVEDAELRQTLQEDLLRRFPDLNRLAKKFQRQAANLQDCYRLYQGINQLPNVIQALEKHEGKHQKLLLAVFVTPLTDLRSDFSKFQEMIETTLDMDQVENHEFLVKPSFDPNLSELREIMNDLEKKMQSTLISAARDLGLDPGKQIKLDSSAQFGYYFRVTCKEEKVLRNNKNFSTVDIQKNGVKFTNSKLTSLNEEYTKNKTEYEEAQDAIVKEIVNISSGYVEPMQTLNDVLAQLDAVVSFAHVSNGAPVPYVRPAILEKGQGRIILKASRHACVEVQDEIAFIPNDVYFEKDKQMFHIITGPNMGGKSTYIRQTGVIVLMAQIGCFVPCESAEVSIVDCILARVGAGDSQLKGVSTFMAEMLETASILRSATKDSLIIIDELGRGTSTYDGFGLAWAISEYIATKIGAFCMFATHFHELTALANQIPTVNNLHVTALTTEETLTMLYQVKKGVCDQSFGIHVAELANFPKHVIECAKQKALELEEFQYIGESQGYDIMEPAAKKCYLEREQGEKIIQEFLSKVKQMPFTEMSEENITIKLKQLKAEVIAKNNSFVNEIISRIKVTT
Sequence of Tyrosine-protein kinase Yes (Homo sapiens) (P07947 2-543 limits assumed): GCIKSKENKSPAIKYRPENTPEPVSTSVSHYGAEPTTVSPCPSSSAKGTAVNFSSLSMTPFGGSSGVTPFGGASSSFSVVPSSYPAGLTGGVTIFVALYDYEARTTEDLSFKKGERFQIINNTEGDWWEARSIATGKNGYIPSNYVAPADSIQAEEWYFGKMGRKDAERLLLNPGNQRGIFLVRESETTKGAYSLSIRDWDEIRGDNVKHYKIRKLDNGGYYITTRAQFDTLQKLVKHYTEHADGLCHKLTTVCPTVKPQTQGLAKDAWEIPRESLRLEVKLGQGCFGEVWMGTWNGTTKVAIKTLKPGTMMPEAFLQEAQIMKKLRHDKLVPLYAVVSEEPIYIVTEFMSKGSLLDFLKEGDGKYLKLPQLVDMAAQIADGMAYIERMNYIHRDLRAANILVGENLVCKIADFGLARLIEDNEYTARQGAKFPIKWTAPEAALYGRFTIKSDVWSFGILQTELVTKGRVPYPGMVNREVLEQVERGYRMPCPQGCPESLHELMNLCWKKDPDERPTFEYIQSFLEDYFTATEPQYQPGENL
Sequence of Adenylyltransferase and sulfurtransferase MOCS3 (Homo sapiens) (O95396 whole entry): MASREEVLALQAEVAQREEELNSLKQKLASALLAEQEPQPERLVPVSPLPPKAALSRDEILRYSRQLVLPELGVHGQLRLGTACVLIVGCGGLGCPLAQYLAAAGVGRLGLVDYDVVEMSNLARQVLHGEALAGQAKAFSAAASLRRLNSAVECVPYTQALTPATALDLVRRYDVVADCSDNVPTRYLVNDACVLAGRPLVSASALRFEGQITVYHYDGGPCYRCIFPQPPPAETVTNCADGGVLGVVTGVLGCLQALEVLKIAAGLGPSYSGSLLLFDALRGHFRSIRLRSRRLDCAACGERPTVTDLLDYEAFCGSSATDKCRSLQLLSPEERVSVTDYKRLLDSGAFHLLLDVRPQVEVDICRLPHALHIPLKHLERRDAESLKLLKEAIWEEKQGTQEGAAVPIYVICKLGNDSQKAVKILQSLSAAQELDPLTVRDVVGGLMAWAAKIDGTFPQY
Sequence of Aurora kinase B (Homo sapiens) (Q96GD4 whole entry): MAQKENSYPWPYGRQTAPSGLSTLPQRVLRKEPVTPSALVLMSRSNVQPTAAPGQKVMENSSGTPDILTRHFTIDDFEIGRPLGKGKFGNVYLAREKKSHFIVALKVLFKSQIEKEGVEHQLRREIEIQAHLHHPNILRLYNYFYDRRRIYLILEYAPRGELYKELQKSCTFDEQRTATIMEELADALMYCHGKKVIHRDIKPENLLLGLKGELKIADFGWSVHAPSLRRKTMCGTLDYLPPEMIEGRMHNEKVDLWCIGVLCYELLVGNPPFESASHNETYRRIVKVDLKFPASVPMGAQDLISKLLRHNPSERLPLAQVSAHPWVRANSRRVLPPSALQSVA
Sequence of Trifunctional enzyme subunit alpha, mitochondrial (Homo sapiens) (P40939 whole entry): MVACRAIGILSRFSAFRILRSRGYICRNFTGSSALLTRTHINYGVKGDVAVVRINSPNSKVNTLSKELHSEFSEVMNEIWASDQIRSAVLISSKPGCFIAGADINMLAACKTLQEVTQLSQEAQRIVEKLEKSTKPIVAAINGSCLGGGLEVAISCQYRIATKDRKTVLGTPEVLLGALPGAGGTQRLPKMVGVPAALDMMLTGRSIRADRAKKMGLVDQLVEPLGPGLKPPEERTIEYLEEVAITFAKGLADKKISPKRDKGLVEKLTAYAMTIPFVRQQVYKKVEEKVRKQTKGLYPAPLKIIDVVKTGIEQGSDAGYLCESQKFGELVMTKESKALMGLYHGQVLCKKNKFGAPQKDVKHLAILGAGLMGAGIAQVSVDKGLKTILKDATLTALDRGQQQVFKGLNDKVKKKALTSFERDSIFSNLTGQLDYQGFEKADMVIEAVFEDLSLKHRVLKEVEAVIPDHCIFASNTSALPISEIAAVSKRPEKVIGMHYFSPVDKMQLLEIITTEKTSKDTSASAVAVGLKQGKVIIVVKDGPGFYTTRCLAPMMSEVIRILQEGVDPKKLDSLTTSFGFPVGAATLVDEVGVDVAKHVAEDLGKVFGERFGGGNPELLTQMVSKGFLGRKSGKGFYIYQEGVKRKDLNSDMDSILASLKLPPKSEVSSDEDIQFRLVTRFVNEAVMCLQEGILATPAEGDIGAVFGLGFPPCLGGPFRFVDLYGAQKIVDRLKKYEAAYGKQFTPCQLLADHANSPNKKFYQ
Sequence of Serine hydroxymethyltransferase, mitochondrial (Homo sapiens) (P34897 whole entry): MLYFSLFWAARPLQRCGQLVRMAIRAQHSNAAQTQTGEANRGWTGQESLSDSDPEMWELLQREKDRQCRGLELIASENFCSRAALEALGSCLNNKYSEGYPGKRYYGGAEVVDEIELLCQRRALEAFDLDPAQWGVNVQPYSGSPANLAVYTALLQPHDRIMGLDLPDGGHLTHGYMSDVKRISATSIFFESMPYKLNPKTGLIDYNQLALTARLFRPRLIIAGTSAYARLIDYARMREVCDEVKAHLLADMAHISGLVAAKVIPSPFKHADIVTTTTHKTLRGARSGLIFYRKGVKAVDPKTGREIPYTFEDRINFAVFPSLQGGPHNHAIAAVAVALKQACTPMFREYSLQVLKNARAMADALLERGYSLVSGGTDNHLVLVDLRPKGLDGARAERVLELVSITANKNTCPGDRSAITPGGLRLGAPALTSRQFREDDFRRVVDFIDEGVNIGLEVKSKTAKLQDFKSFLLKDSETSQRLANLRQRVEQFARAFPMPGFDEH
Sequence of Platelet-derived growth factor receptor alpha (Homo sapiens) (P16234 whole entry, the tested form may be a part): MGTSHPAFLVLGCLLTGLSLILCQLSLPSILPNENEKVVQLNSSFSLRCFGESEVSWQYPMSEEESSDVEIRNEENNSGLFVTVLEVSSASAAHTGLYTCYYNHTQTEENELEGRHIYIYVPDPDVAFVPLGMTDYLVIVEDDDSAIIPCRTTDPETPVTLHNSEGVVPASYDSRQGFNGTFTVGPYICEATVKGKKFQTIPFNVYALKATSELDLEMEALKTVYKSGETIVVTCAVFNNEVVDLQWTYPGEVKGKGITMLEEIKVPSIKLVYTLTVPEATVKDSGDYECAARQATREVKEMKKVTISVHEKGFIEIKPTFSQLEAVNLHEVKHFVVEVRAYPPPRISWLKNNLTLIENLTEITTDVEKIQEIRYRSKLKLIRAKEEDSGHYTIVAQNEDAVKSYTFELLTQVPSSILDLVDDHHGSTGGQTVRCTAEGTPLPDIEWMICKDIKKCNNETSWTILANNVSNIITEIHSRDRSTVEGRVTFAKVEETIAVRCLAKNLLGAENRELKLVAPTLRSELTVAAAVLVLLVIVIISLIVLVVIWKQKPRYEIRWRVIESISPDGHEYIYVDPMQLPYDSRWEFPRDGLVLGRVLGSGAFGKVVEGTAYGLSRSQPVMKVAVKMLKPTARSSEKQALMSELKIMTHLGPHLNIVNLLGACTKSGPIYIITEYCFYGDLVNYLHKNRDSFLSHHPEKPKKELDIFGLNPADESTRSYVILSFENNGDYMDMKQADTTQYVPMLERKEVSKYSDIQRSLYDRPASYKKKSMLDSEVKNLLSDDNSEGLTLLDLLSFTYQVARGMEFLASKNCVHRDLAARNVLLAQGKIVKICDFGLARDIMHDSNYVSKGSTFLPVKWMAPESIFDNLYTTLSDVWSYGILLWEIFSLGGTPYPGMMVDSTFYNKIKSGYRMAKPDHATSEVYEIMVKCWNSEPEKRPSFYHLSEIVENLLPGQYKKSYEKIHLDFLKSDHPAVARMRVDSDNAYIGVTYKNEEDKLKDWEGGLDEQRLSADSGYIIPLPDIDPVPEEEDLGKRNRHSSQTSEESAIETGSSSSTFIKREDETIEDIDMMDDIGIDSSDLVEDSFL
Sequence of 14-3-3 protein epsilon (Homo sapiens) (P62258 whole entry): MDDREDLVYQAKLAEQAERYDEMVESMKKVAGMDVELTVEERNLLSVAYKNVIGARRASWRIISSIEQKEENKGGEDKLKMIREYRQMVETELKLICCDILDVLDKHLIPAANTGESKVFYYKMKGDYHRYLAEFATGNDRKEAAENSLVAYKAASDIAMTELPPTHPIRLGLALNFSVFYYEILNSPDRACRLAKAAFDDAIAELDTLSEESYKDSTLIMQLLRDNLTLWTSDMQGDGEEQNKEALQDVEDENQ

Compound `COc1cc(O)c2c(c1)/C=C/C[C@H](O)[C@H](O)C(=O)/C=C\C[C@H](C)OC2=O` has an Activity [1] of 44%.

With `C=CC(=O)Nc1ccccc1Nc1nc(Nc2ccc(N3CCN(CCOCCOCCOCCNC(=O)CCCC[C@@H]4SC[C@@H]5NC(=O)N[C@@H]54)CC3)cc2)ncc1Cl` the Activity [2] was “Active”, the Activity [3] was “Active” and the Activity [4] was “Active”. The Activity [5] was “Active”, the Activity [6] was “Active” and the Activity [7] was “Active”. For the same compound, the Activity [8] was “Active”, the Activity [9] was “Active” and the Activity [10] was “Active”. The Activity [11] was “Active”, the Activity [12] was “Active” and the Activity [13] was “Active”. For the same compound, the Activity [14] was “Active”, the Activity [15] was “Active” and the Activity [16] was “Active”. The Activity [17] was “Active” and the Activity [18] was “Active”.

With `C=CC(=O)Nc1ccccc1Oc1nc(Nc2cnn(CCOC)c2)ncc1Cl` the inhibition [19] was “Active”.
